# Reference: paper PMC6263940 (Nature chemical biology, 2018)
# Tests used:
# [1] = system: serine hydrolases in THP-1 cells; assay: ABPP-SILAC; format: cell-based, human; settings: 1 μM, 4 h, THP-1 cells
# ABHD12 [2] = biological target: T1, ABHD12 (Mus musculus, UniProt Q99LR1); assay: Ex vivo gel-based competitive ABPP; format: in vivo; settings: mice, 60 mg/kg, 4 h
# T1 sequence (Q99LR1 1-398): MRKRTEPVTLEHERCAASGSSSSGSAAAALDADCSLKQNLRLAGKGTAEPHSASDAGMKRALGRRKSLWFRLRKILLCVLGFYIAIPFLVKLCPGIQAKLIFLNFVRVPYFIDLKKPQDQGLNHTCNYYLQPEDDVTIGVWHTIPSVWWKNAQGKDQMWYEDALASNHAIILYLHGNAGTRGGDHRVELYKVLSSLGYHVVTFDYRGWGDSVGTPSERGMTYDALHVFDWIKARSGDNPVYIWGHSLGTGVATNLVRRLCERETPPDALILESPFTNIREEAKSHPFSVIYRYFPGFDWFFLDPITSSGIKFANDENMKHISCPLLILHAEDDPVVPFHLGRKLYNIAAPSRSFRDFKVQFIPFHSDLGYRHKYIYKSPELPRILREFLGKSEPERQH
# THP-1 cells = assay: Targeted LC-MS of; format: cell-based, human; settings: DO264 0.001-1 μM, (S)-DO271 1 μM, 4 h
# How it was run: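 THP-1 cells (6 million in 10 mL) incubated with test compound or DMSO for 4 h at 37 °C, 5% CO₂. Cells washed twice with ice-cold DPBS and stored at −80 °C, then analysed by targeted LC-MS metabolomics for lyso-PS and PS species.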
# [3] = Measurement of drug concentration in brain and blood of mice; format: in vivo, mouse; settings: 4 h, at 60 mg/kg (i.p.) approximated exposures observed with DO264
# How it was run: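 Tissues harvested 4 h after dosing. Brain homogenised in 4 volumes of water per weight; cardiac-puncture blood quenched 1:4 in acetonitrile. Samples diluted 1000–2000-fold in 50% ACN and spiked into blank C57BL/6J brain homogenate or blood, alongside serially diluted calibration standards. After vortexing and centrifugation (4 °C, 15 min), supernatant diluted 5-fold in water and quantified by LC/MS/MS.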
# ABHD12 [4] = biological target: T2, ABHD12 (Homo sapiens, UniProt Q8N2K0); assay: In situ treatment of THP-1 cells, competitive gel-based ABPP with JJH350 probe; format: cell-based; settings: 1 μM, 4 h in situ
# T2 sequence (Q8N2K0 1-398): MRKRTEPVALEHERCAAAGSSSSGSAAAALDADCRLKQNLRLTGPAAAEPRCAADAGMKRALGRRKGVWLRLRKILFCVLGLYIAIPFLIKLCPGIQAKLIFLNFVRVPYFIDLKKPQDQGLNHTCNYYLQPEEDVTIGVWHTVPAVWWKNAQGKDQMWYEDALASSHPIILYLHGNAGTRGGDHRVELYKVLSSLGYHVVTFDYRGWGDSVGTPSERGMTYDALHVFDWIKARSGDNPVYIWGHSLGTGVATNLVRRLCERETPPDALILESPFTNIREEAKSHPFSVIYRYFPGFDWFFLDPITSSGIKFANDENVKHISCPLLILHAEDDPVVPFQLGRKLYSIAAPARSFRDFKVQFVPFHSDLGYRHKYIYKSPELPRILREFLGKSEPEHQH
# How it was run: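 Whole THP-1 cells exposed to test compound or DMSO for 4 h at 37 °C, 5% CO₂, then washed twice with ice-cold DPBS. Proteome (1 mg/mL) labelled with JJH350 (2 μM final, 45 min, 37 °C), clicked by CuAAC and resolved on gel. ABHD12 band intensity is expressed relative to the control-treated sample, set to 100%.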
# LCMV clone 13 = settings: mouse, in vivo, ip, 30 mg/kg
# mice = assay: Two-week daily dosing, overt signs of toxicity; format: in vivo, mouse; settings: adult mice, 30 mg/kg daily, p.o., two weeks
# ABHD12 [5] = biological target: T1, ABHD12; assay: Competitive gel-based ABPP with JJH350 probe in mouse brain membrane proteome; format: biochemical; settings: for activity against ABHD12 (in words): gel-based competitive ABPP, mouse brain membrane proteome
# ABHD12 [6] = biological target: T2, ABHD12; assay: ABPP-SILAC; format: cell-based; settings: 1 μM, 4 h, THP-1 cells
# How it was run: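 Heavy- or light-labelled THP-1 cells (30 million) differentiated with PMA (150 ng/mL final) for 24 h, washed, then kept a further 24 h in fresh SILAC medium. Light cells treated with test compound and heavy cells with DMSO, 4 h at 37 °C. Sonicated whole-cell proteomes (2 mg/mL) labelled separately with FP-biotin 1 μM, 30 min, room temperature, then combined for quantitative MS.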
# ABHD12 [7] = biological target: T1, ABHD12; assay: Competitive ABPP with FP-Rh probe, lysates of ABHD12-transfected cells; format: biochemical; settings: hit compound tested at 10 μM
# How it was run: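 Mouse ABHD12 expressed in HEK293F cells by PEI transfection (48 h, 37 °C, 5% CO₂). Membranes prepared by hypotonic lysis, sonication, 100,000 × g pelleting and a high-salt wash, then resuspended in DPBS. Lysate (1 mg/mL) pre-exposed to hit compound, then labelled with FP-Rh (1 μM final, 45 min, 37 °C). Gel band intensity is read relative to control (100%).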
# ABHD12 [8] = biological target: T1, ABHD12; assay: Lyso-PS hydrolysis assay with membrane lysates of ABHD12-transfected cells; format: biochemical
# How it was run: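 Membrane lysate of ABHD12-transfected cells in DPBS incubated with 17:1 lyso-PS (100 μM final) for 20 min at 37 °C. Quenched in 2:1 CHCl₃/MeOH with 15:0 FFA internal standard. Activity is the LC-MS 17:1 FFA/15:0 FFA peak-area ratio minus mock-transfected membrane activity. IC50 fitted as log(inhibitor) vs normalized response.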
# ABHD12 [9] = biological target: T1, ABHD12; assay: Covalent labelling of mouse brain ABHD12 visualized by CuAAC with Rh-N3; format: biochemical; settings: 45 min, 37 °C
smiles,measurement,setting,value
"FC(F)(F)Oc1ccc(Oc2ccnc(N3CCC[C@H](NC(=S)Nc4cccnc4)C3)c2Cl)c(Cl)c1 [(S)-DO271, (S)-N-3-pyridyl-N’-(1-[3-chloro-4-{2-chloro-4-(trifluoromethoxy)phenoxy}pyridine-2-yl]piperidin-3-yl)thiourea]",effect on activity of other serine hydrolases,[1],did not affect
same,"brain ABHD12 activity, ex vivo analysis with JJH350 probe",ABHD12 [2],did not block
same,lyso-PS content of THP-1 cells,THP-1 cells,did not alter
same,exposure compared with DO264 (in words),[3],lower exposure
same,ABHD12 activity in THP-1 cells by competitive gel-based ABPP (in words),ABHD12 [4],unaffected
same,fraction of treated ABHD12(−/−) mice that died prior to sacrifice at day 10,LCMV clone 13,30-40%
same,"overt signs of toxicity, such as weight loss or behavioral distress",mice,neither compound produced overt signs of toxicity
same,activity against ABHD12 (in words),ABHD12 [5],inactive
same,effect on ABHD12 activity (in words),ABHD12 [6],did not affect
"Cc1cnc(N2CCN(NC(=S)Nc3cccnc3)CC2)c(Cl)c1 [DO127, N-3-pyridyl-N’-[1-{3-chloro-5-(methyl)pyridin-2-yl}piperazine-4-yl]thiourea]",activity against ABHD12 (in words),ABHD12 [5],no activity
"FC(F)(F)c1cnc(N2CCC(NC(=S)Nc3cccnc3)CC2)c(Cl)c1 [DO130, N-3-pyridyl-N’-[1-{3-chloro-5-(trifluoromethyl)pyridin-2-yl}piperidin-4-yl]thiourea]",activity in competitive ABPP secondary assay (FP-Rh probe),ABHD12 [7],showed activity
same,IC50,ABHD12 [8],1.3 µM
same,activity in LC/MS-based lyso-PS hydrolysis secondary assay,ABHD12 [8]; hit compound tested at 10 μM,showed activity
"C#Cc1ccc(Oc2ccnc(N3CCC(NC(=S)Nc4cccnc4)CC3)c2Cl)c(Cl)c1 [DO274, N-3-pyridyl-N’-(1-[3-chloro-4-{2-chloro-4-(ethynyl)phenoxy}pyridine-2-yl]piperidin-4-yl)thiourea]",ABHD12 inhibitory activity (in words),ABHD12 [8],potent ABHD12 inhibitory activity
same,covalent modification of ABHD12,ABHD12 [9],did not show evidence of covalent modification
"CN(C(=S)Nc1cccnc1)C1CCN(c2nccc(Oc3ccc(OC(F)(F)F)cc3Cl)c2Cl)CC1 [DO276, N-3-pyridyl-N’-methyl-N’-(1-[3-chloro-4-{2-chloro-4-(trifluoromethoxy)phenoxy}pyridine-2-yl]piperidin-4-yl)thiourea]",IC50,ABHD12 [5],1.1 µM
"O=C(Nc1cccnc1)NC1CCN(c2nccc(Oc3ccc(OC(F)(F)F)cc3Cl)c2Cl)CC1 [DO277, N-3-pyridyl-N’-(1-[3-chloro-4-{2-chloro-4-(trifluoromethoxy)phenoxy}pyridine-2-yl]piperidin-4-yl)urea]",IC50,ABHD12 [5],0.17 µM
